DAX1 inh-1: inhibitors of DAX1 repression of SF-1 activated StAR promoter. inhibition, % at 6.8 µM. AID 652010. 1.1% of 370,000 active. HEK293T StAR-luciferase reporter, SF-1/DAX-1 repression relief;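 active means inhibition above the mean over all tested compounds plus 3 SD, cut at about 3.6% in these data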;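 further: higher inhibition means more luminescence from relief of DAX-1 repression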
SMARCA2 activ: activators of SMARCA2 function. MG213 cells, MMTV-luciferase reporter, dexamethasone, overnight. activation, % at 9.1 µM. 1% of 370,000 active; in the data active means activation above about 7.8%
JMJD2C inh: human JMJD2C demethylase inhibition | GST-JMJD2C(1-420) H3K9me3 demethylation, DELFIA europium | Q9H3R0 | inhibition, % at 2.35 µM | 0.069% of 330,000 active | AID 2099;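 active means more than half of a compound's replicate wells show inhibition beyond 50%, single wells judged on their own value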;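 further: signal counts dimethyl H3K9 product captured on neutravidin plate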
NR2E3 ag-1: activates human NR2E3 receptor. 0.35% of 360,000 active. CHO-S Gal4-NCOR/VP16-NR2E3 two-hybrid, luciferase. Q9Y5X4. inhibition of corepressor binding, % at 3.98 µM;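 active means inhibition above the mean of all tested compounds plus 3 SD, cut at about 70% in these data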;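 further: higher means lower luciferase signal from less NR2E3 corepressor binding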
Target sequence (Q9Y5X4 whole entry, looked up, the tested form may be a part): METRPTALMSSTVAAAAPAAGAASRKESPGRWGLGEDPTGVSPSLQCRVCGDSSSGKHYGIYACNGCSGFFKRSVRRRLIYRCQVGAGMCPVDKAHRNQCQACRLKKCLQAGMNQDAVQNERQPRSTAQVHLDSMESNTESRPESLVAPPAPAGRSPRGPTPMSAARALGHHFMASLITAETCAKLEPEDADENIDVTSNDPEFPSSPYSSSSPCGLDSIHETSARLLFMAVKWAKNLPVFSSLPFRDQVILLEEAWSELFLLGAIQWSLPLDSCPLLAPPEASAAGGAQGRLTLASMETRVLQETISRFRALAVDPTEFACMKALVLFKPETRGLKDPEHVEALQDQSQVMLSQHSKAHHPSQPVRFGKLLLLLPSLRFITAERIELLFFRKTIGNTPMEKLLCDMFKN
DAX1 inh-2: inhibitors of human orphan nuclear receptor DAX1 (NR0B1); P51843; HEK293 Gal4-DAX1 luciferase reporter, luminescence; inhibition, % at 6.75 µM; 0.99% of 340,000 active;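 active means inhibition above the mean over all tested compounds plus 3 SD, cut at about 4.2% in these data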;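 further: inhibition shows as a rise in luminescence from relieved DAX1 repression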
Target sequence (P51843 207-470 limits assumed): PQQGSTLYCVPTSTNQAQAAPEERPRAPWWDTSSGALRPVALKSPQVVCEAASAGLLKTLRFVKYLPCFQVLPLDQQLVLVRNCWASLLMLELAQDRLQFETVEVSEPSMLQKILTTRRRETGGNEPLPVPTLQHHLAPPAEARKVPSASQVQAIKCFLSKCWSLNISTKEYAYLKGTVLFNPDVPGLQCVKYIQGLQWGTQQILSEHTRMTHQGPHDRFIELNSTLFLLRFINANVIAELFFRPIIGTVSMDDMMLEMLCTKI
NR2E3 ag-2: agonists of human nuclear receptor NR2E3 | GST-NR2E3/biotin-RetCOR TR-FRET, 1536-well | AID 2300 | 0.12% of 320,000 active | inhibition of corepressor binding, % at 4.78 µM | Q9Y5X4;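 active means percent inhibition above the cutoff of mean plus 3 SD of all tested compounds, set per screening campaign, cut at about 20% in these data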
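System: GST-NR2E3 and biotin-RetCOR proteins; probe or stimulus: 7 nM biotin-RetCOR; doses: compound at 4.8 µM, single dose; schedule: Compound–protein incubation for 5 h at 4 °C; detection: time-resolved FRET; read-out: percent inhibition; controls: biotin wells as high control, 0.6% DMSO wells as low control; format: 1536-well plates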
SMARCA2 conf: SMARCA2 activation, confirmation screen; shares compounds with SMARCA2 activ; MG213 cells, MMTV-luciferase with dexamethasone, luminescence, overnight; MG213 cells expressing E1A, Rb sequestered; DMSO wells 0%, reference activator 100%; activation, % at 9.1 µM; 30% of 3,500 active; AID 652260;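 active means activation above its plate's cutoff, the mean activation of tested wells plus 3 SD, cut at about 7.9% in these data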
VP16 Luc act: activates GAL4-VP16 luciferase, flagging SMARCA2 activator hits; shares compounds with SMARCA2 activ; HEK293 GAL4-VP16 pG5luc reporter, luciferase luminescence; scaled: DMSO wells 0%, SAHA wells 100%; activation, % at 9.1 µM; 41% of 3,500 active; AID 686939;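 active means activation above the solvent-only control well mean plus 3 SD, averaged across control plates, cut at about 5.2% in these data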
A number is an active result; n = inactive; u = inconclusive; x = not tested or not shown. Compounds with a hit are over-represented: about 3.2% of the library has one in this group of screens.

SMILES | DAX1 inh-1 | SMARCA2 activ | JMJD2C inh | NR2E3 ag-1 | DAX1 inh-2 | NR2E3 ag-2 | SMARCA2 conf | VP16 Luc act
O=C(Nc1ccc(F)cc1)C(CCc1ccccc1)N1CCN(C(=O)c2ccco2)CC1 (stereo not drawn) | n | 8.7 | x | x | x | x | n | n
COc1cccc(-c2cnc(C(O)c3ccccc3)[nH]2)c1 (stereo not drawn) | n | 9.2 | x | n | x | x | n | 8.7
O=C(CC(=O)c1ccccc1)Nc1ccccn1 | n | 13 | n | n | n | x | n | 9.2
N#CC(C#N)=C1SC(=Nc2ccccc2)C(=Nc2ccccc2)N1c1ccccc1 | 4.5 | 13.8 | x | n | n | x | n | n
COc1cc2c(cc1NC(=O)CSc1nnc(-c3cccnc3)n1-c1ccc(Br)cc1)oc1ccccc12 | n | n | x | x | x | x | x | x
COc1cccc(C(=O)Nc2ccc(NC(=O)c3ccco3)nc2)c1 | n | 9.7 | n | n | n | n | 12 | 12
Cc1ccc(C)c(NC(=S)N2CCN(c3cccc(C(F)(F)F)c3)CC2)c1 | n | n | n | n | n | n | x | x
N/C(=N\OC(=O)COc1ccc(Br)cc1)c1ccncc1 | n | n | n | n | n | n | x | x
CC(=O)CC[C@@H]1CC[C@]2(CCCN(C(=O)C3CCCCC3)C2)O1 | n | n | x | x | x | x | x | x
COc1ccc(NC(=O)c2cc([N+](=O)[O-])ccc2NC(=O)CNCc2ccccn2)c(OC)c1 | n | 13 | n | n | n | n | n | n
CC(C)C(=O)OCCCN1C(=O)CCC12CCC(c1ccccc1)CC2 (stereo not drawn) | n | n | x | x | x | x | x | x
COc1cccc(C(=O)NCCC2=CCCCC2)c1 | n | 12 | n | n | n | n | n | 18
COC(=O)[C@@]12CCCCC3=C1N(CCC3)C(=O)[C@H]2CC(=O)N1CCC(c2ccccc2)CC1 | n | n | x | x | x | x | x | x
CC(=O)N/C(N)=N/c1nc(=O)c2ccccc2s1 | n | 8.2 | n | n | n | n | 13.1 | 8.9
Cc1cccc(C(=O)Nc2nsc(N)n2)c1 | n | n | n | n | n | n | x | x
Cc1ccc(-n2c(SC/C=C/c3ccccc3)nnc2-c2cccs2)cc1 | n | n | x | x | x | x | x | x
CC1(c2nnnn2C2CCCCC2)CSCC(=O)N1CCc1ccc(O)cc1 (stereo not drawn) | n | n | x | x | x | x | x | x
OCC1OC(n2cnc3c(/C=C(\O)c4ccccc4)ncnc32)C(O)C1O (stereo not drawn) | n | 8.9 | x | n | n | x | n | n
COc1ccc(NC(=O)c2onc(C)c2Cl)cc1 | n | 10 | n | n | n | n | n | 7.0
O=C(CCN1C(=O)/C(=C\c2ccccc2)SC1=S)NNC(=O)c1ccncc1 | n | 9.7 | u | n | x | n | n | n
COc1c(C(=O)NNC(=O)c2ccccc2)csc1Br | n | 16 | n | n | n | n | n | 7.0
COc1cccc(NC(=O)/C=C/c2ccccc2[N+](=O)[O-])c1 | n | 10.5 | n | n | n | n | 8.8 | 14.9
COc1cccc([C@@H]2NC(=O)C/C=C/[C@H](C)[C@H](c3cccc(OC)c3)NC(=O)C/C=C/[C@@H]2C)c1 | n | n | x | x | x | x | x | x
CC1(C)Cc2ccccc2C(CSc2ccccc2C(=O)O)=N1 | n | n | n | n | n | n | x | x
CC1(C)CC(=O)C=C(Nc2ccccc2NC(=O)c2cc(Cl)ccc2F)C1 | n | 9.2 | x | x | x | x | n | n
SMILES | DAX1 inh-1 | SMARCA2 activ | JMJD2C inh | NR2E3 ag-1 | DAX1 inh-2 | NR2E3 ag-2 | SMARCA2 conf | VP16 Luc act
O=C(Cn1cnc2ccccc2c1=O)N1CCN(C(=O)C2CCCO2)CC1 (stereo not drawn) | n | n | x | x | x | x | x | x
O=C(NCCc1c[nH]c2ccccc12)OCc1cn(-c2ccccc2Cl)nn1 | n | n | x | x | x | x | x | x
Cc1ccccc1N1CCN(C(=O)CCn2nnc3ccccc32)CC1 | n | n | x | x | x | x | x | x
COc1ccc(-c2csc(NC(=O)c3cccc(N4C(=O)CCC4=O)c3)n2)cc1C | n | n | n | n | n | n | x | x
Cc1csc2nc(CSc3nc4ccccc4o3)cn12 | n | 8.9 | n | n | n | n | n | n
Cc1ccc(-c2cc(C(=O)NN=C/C=C/c3ccco3)[nH]n2)cc1C | n | n | x | x | x | x | x | x
Cc1ccc(C)c(OCC(=O)O/N=C(\N)c2ccccn2)c1 | n | 9.2 | x | n | n | n | n | 8.2
COc1cccc(NC(=O)C2CCCN2C(=O)Nc2ccc(Cl)cc2)c1 (stereo not drawn) | n | n | x | x | x | x | x | x
CN(c1ccccc1)S(=O)(=O)c1cccc(NC(=O)c2cc3ccccc3oc2=O)c1 | n | 12 | n | n | n | n | n | 6.3
CCc1ccc2nc3nc(C)cc(C)c3c(N)c2c1 | n | n | x | n | n | n | x | x
Nc1ccccc1C(=O)NCc1ccc(Cl)cc1 | n | 8.1 | n | n | n | n | n | n
COC[C@@H]1CCCN1c1cccc2c1S(=O)(=O)N(C1CC1)CCCO2 | n | n | x | x | x | x | x | x
Cc1ccccc1-n1c(C)nnc1SCC(=O)NNC(=O)c1ccccc1 | n | 8.0 | n | n | n | n | n | n
COc1ccc(Br)cc1CN(C)CC(=O)Nc1c(Cl)ccc(C)c1Cl | n | 8.1 | n | n | n | n | n | n
Nc1cccc(C(=O)OCC(=O)c2ccccc2)c1 | n | n | n | n | n | n | x | x
Cc1nn(C)cc1/C=N/NC(=O)c1ccco1 | n | 9.1 | n | n | 4.9 | n | n | n
CSc1nc(SCC(=O)NC(c2ccccc2)c2ccccc2)c2c3c(sc2n1)CN(C)CC3 | n | 12 | n | n | n | n | n | n
COc1cccc(CC(=O)Nc2ccc(S(=O)(=O)Nc3nccs3)cc2)c1 | n | 8.4 | n | n | n | x | n | n
O=C(CCCCCN1C(=O)C2C3C=CC(C3)C2C1=O)N1CCN(c2ncccn2)CC1 (stereo not drawn) | n | n | x | x | x | x | x | x
Cc1ccc(S(=O)(=O)CCC(=O)Nc2ccc3nc(C)sc3c2)cc1 | n | n | n | n | n | n | x | x
NS(=O)(=O)c1ccc2nc(NC(=O)c3ccc(Br)o3)sc2c1 | n | 8.3 | n | n | n | n | n | n
Cc1ccc2c(CN(C)Cc3cccc(F)c3)cc(=O)oc2c1 | n | n | n | n | n | n | x | x
CC(=O)Nc1ccc2c(c1)C(=O)c1ccccc1C2=O | n | 9.4 | n | n | n | n | 19 | 11
COC[C@@H]1CCCN1c1cccc2c1S(=O)(=O)N(C1CC1)CC[C@@H](C)O2 | n | n | x | x | x | x | x | x
COc1ccc(-c2cc(COc3ccccc3)on2)cc1 | n | 8.4 | n | n | n | n | n | 7.2
N#Cc1ccc(/C=C2\CC3(OC(=O)c4ccccc4)CCCN2C3)cc1 (stereo not drawn) | n | n | x | x | x | x | x | x
c1ccc2c(c1)C1=NCCN1c1ccccc1-2 | n | 23.8 | x | n | n | x | 371.5 | n
Cc1ccnc2nc(C(=O)OCCOc3ccc(Cl)cc3)nn12 | n | n | n | n | n | n | x | x
O=C(OCc1cc(=O)oc2cc(O)ccc12)c1cc(S(=O)(=O)N2CCOCC2)ccc1F | n | 8.4 | n | n | n | n | 12 | n
